Reference: ChEMBL document CHEMBL1122900, “Effects of alkyl and aryl substitution on the myocardial specificity of radioiodinated phosphonium, arsonium, and ammonium cations” (J Med Chem, 1985)

Tests used:
[1] = test system: Rattus norvegicus; assay: Evaluated for the distribution of radioactivity in tissues of female Fischer rats lungs after 60 minutes intravenous administration; dose/g, range 0.81-1.13; assay type: ADME, organism-based, Lung; conditions: in vivo, 1 h
Procedure, shortened: (§1)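 Female Fischer 344 rats (10-12 weeks, 170-200 g), fed ad libitum, got a single iv tail-vein injection under ether anaesthesia of the 125I-labelled cation (2.85-8.38 μCi). The tracer was dissolved in Me2SO, diluted with saline to 1% Me2SO and filtered. At the set times rats were killed by cervical fracture and blood taken by cardiac puncture. Organs were rinsed, blotted, weighed and gamma-counted against injectate standards. Results are %dose/g, mean and range, n=5. Thyroid weight was taken as 7.5 mg/100 g body weight.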

[2] = test system: Rattus norvegicus; assay: Evaluated for the distribution of radioactivity in tissues of female Fischer rats liver after 5 minutes intravenous administration; dose/g, range 3.12-4.56; assay type: ADME, organism-based; conditions: in vivo; procedure, shortened: as §1
[3] = test system: Rattus norvegicus; assay: Evaluated for the distribution of radioactivity in tissues of female Fischer rats thyroid after 60 minutes intravenous administration; dose/g, range 35-53; assay type: ADME, organism-based, Thyroid gland; conditions: in vivo, 1 h; procedure, shortened: as §1
[4] = test system: Rattus norvegicus; assay: Evaluated for the distribution of radioactivity in tissues of female Fischer rats blood after 60 minutes intravenous administration; dose/g, range 0.13-0.15; assay type: ADME, organism-based; conditions: in vivo, 1 h
[5] = test system: Rattus norvegicus; assay: Evaluated for the distribution of radioactivity in tissues of female Fischer rats blood after 5 minutes intravenous administration; dose/g, range 0.40-0.45; assay type: ADME, organism-based; conditions: in vivo
[6] = test system: Rattus norvegicus; assay: Evaluated for the distribution of radioactivity in tissues of female Fischer rats liver after 60 minutes intravenous administration; dose/g, range 0.73-1.19; assay type: ADME, organism-based; conditions: in vivo, 1 h; procedure, shortened: as §1
[7] = test system: Rattus norvegicus; assay: Evaluated for the distribution of radioactivity in tissues of female Fischer rats kidneys after 60 minutes intravenous administration; dose/g, range 4.62-5.60; assay type: ADME, organism-based, Kidney; conditions: in vivo, 1 h
[8] = test system: Rattus norvegicus; assay: Evaluated for the distribution of radioactivity in tissues of female Fischer rats lungs after 5 minutes intravenous administration; dose/g, range 0.96-1.35; assay type: ADME, organism-based, Lung; conditions: in vivo; procedure, shortened: as §1
[9] = test system: Rattus norvegicus; assay: Evaluated for the distribution of radioactivity in tissues of female Fischer rats kidneys after 5 minutes intravenous administration; dose/g, range 14.4-20.1; assay type: ADME, organism-based, Kidney; conditions: in vivo
[10] = test system: Rattus norvegicus; assay: Evaluated for the distribution of radioactivity in tissues of female Fischer rats kidneys after 30 minutes intravenous administration; dose/g, range 7.21-7.95; assay type: ADME, organism-based, Kidney; conditions: in vivo, 0.5 h
[11] = test system: Rattus norvegicus; assay: Evaluated for the distribution of radioactivity in tissues of female Fischer rats lungs after 30 minutes intravenous administration; dose/g, range 0.83-1.21; assay type: ADME, organism-based, Lung; conditions: in vivo, 0.5 h; procedure, shortened: as §1
[12] = test system: Rattus norvegicus; assay: Evaluated for the distribution of radioactivity in tissues of female Fischer rats thyroid after 5 minutes intravenous administration; dose/g, range 13-18; assay type: ADME, organism-based, Thyroid gland; conditions: in vivo; procedure, shortened: as §1
[13] = test system: Rattus norvegicus; assay: Evaluated for the distribution of radioactivity in tissues of female Fischer rats blood after 30 minutes intravenous administration; dose/g, range 0.19-0.24; assay type: ADME, organism-based; conditions: in vivo, 0.5 h
[14] = test system: Rattus norvegicus; assay: Evaluated for the distribution of radioactivity in tissues of female Fischer rats heart after 60 minutes intravenous administration; dose/g, range 1.93-3.58; assay type: ADME, organism-based; conditions: in vivo, 1 h
[15] = test system: Rattus norvegicus; assay: Evaluated for the distribution of radioactivity in tissues of female Fischer rats heart after 5 minutes intravenous administration.; dose/g, range 2.20-2.97; assay type: ADME, organism-based; conditions: in vivo
[16] = test system: Rattus norvegicus; assay: Evaluated for the distribution of radioactivity in tissues of female Fischer rats heart after 30 minutes intravenous administration; dose/g, range 1.39-2.43; assay type: ADME, organism-based; conditions: in vivo, 0.5 h
[17] = test system: Rattus norvegicus; assay: Evaluated for the distribution of radioactivity in tissues of female Fischer rats liver after 30 minutes intravenous administration; dose/g, range 1.51-2.23; assay type: ADME, organism-based; conditions: in vivo, 0.5 h
[18] = test system: Rattus norvegicus; assay: Evaluated for the distribution of radioactivity in tissues of female Fischer rats thyroid after 30 minutes intravenous administration; dose/g, range 19-24; assay type: ADME, organism-based, Thyroid gland; conditions: in vivo, 0.5 h; procedure, shortened: as §1
[19] = test system: Rattus norvegicus; assay: Evaluated for the distribution of radioactivity in tissues of female Fischer rats heart after 5 minutes intravenous administration; dose/g, range 0.90-1.46; assay type: ADME, organism-based; conditions: in vivo
[20] = test system: Rattus norvegicus; assay: Evaluated for the distribution of radioactivity in tissues of female Fischer rats liver after 30 minutes intravenous administration; dose/g, range 2.30-3.12; assay type: ADME, organism-based; conditions: in vivo, 0.5 h
[21] = test system: Rattus norvegicus; assay: Evaluated for the distribution of radioactivity in tissues of female Fischer rats lungs after 30 minutes intravenous administration.; dose/g, range 0.34-0.47; assay type: ADME, organism-based, Lung; conditions: in vivo, 0.5 h; procedure, shortened: as §1
[22] = test system: Rattus norvegicus; assay: Evaluated for the distribution of radioactivity in tissues of female Fischer rats thyroid after 60 minutes intravenous administration; dose/g, range 5-12; assay type: ADME, organism-based, Thyroid gland; conditions: in vivo, 1 h; procedure, shortened: as §1
[23] = test system: Rattus norvegicus; assay: Evaluated for the distribution of radioactivity in tissues of female Fischer rats blood after 5 minutes intravenous administration; dose/g, range 0.10-0.14; assay type: ADME, organism-based; conditions: in vivo
[24] = test system: Rattus norvegicus; assay: Evaluated for the distribution of radioactivity in tissues of female Fischer rats heart after 60 minutes intravenous administration; dose/g, range 1.05-1.57; assay type: ADME, organism-based; conditions: in vivo, 1 h
[25] = test system: Rattus norvegicus; assay: Evaluated for the distribution of radioactivity in tissues of female Fischer rats lungs after 5 minutes intravenous administration; dose/g, range 0.51-0.66; assay type: ADME, organism-based, Lung; conditions: in vivo; procedure, shortened: as §1
[26] = test system: Rattus norvegicus; assay: Evaluated for the distribution of radioactivity in tissues of female Fischer rats blood after 30 minutes intravenous administration; dose/g, range 0.07-0.09; assay type: ADME, organism-based; conditions: in vivo, 0.5 h
[27] = test system: Rattus norvegicus; assay: Evaluated for the distribution of radioactivity in tissues of female Fischer rats liver after 5 minutes intravenous administration; dose/g, range 4.12-6.30; assay type: ADME, organism-based; conditions: in vivo; procedure, shortened: as §1
[28] = test system: Rattus norvegicus; assay: Evaluated for the distribution of radioactivity in tissues of female Fischer rats thyroid after 5 minutes intravenous administration; dose/g, range 5-8; assay type: ADME, organism-based, Thyroid gland; conditions: in vivo; procedure, shortened: as §1
[29] = test system: Rattus norvegicus; assay: Evaluated for the distribution of radioactivity in tissues of female Fischer rats liver after 60 minutes intravenous administration; dose/g, range 1.08-2.31; assay type: ADME, organism-based; conditions: in vivo, 1 h; procedure, shortened: as §1
[30] = test system: Rattus norvegicus; assay: Evaluated for the distribution of radioactivity in tissues of female Fischer rats thyroid after 30 minutes intravenous administration; dose/g, range 4-7; assay type: ADME, organism-based, Thyroid gland; conditions: in vivo, 0.5 h; procedure, shortened: as §1
[31] = test system: Rattus norvegicus; assay: Evaluated for the distribution of radioactivity in tissues of female Fischer rats blood after 60 minutes intravenous administration; dose/g, range 0.08-0.09; assay type: ADME, organism-based; conditions: in vivo, 1 h
[32] = test system: Rattus norvegicus; assay: Evaluated for the distribution of radioactivity in tissues of female Fischer rats kidneys after 5 minutes intravenous administration; dose/g, range 4.78-9.72; assay type: ADME, organism-based, Kidney; conditions: in vivo
[33] = test system: Rattus norvegicus; assay: Evaluated for the distribution of radioactivity in tissues of female Fischer rats kidneys after 30 minutes intravenous administration; dose/g, range 0.24-0.31; assay type: ADME, organism-based, Kidney; conditions: in vivo, 0.5 h
[34] = test system: Rattus norvegicus; assay: Evaluated for the distribution of radioactivity in tissues of female Fischer rats kidneys after 60 minutes intravenous administration; dose/g, range 0.17-0.25; assay type: ADME, organism-based, Kidney; conditions: in vivo, 1 h
[35] = test system: Rattus norvegicus; assay: Evaluated for the distribution of radioactivity in tissues of female Fischer rats heart after 30 minutes intravenous administration; dose/g, range 0.95-1.44; assay type: ADME, organism-based; conditions: in vivo, 0.5 h
[36] = test system: Rattus norvegicus; assay: Evaluated for the distribution of radioactivity in tissues of female Fischer rats lungs after 60 minutes intravenous administration; dose/g, range 0.28-0.33; assay type: ADME, organism-based, Lung; conditions: in vivo, 1 h; procedure, shortened: as §1

In the case of CCCCCCCC[P+](C)(C)CCC/C=C/I.[I-], the Distribution [1] is reported as 0.95%, the Distribution [2] is reported as 3.72% and the Distribution [3] is reported as 41%. For the same compound, the Distribution [4] was 0.14%, the Distribution [5] was 0.42% and the Distribution [6] was 0.93%. The Distribution [7] was 5.15%, the Distribution [8] was 1.18% and the Distribution [9] was 17.54%. It also gave a Distribution [10] of 7.51%, a Distribution [11] of 1.05% and a Distribution [12] of 16%. It also gave a Distribution [13] of 0.22%, a Distribution [14] of 2.73% and a Distribution [15] of 2.51%. For the same compound, the Distribution [16] was 1.95%, the Distribution [17] was 1.84% and the Distribution [18] was 21%.
Compound CC[N+](CC)(CC)CCC/C=C/I.[I-] has a Distribution [19] of 1.12%, a Distribution [20] of 2.76% and a Distribution [21] of 0.39%. For the same compound, the Distribution [22] was 9%, the Distribution [23] was 0.12% and the Distribution [24] was 1.21%. The Distribution [25] was 0.57%, the Distribution [26] was 0.08% and the Distribution [27] was 5.16%. The Distribution [28] was 6%, the Distribution [29] was 1.55% and the Distribution [30] was 5%. For the same compound, the Distribution [31] was 0.09%, the Distribution [32] was 7.46% and the Distribution [33] was 0.27%. It also gave a Distribution [34] of 0.21%, a Distribution [35] of 1.11% and a Distribution [36] of 0.29%.
